Legend:
[1] = molecular target: T1, Fatty-acid amide hydrolase 1 (Rattus norvegicus, UniProt P97612); assay: Inhibition of FAAH in rat brain membranes assessed as hydrolysis of [14C]-anandamide after 30 mins; assay type: cell membranes
T1 sequence (P97612 whole entry): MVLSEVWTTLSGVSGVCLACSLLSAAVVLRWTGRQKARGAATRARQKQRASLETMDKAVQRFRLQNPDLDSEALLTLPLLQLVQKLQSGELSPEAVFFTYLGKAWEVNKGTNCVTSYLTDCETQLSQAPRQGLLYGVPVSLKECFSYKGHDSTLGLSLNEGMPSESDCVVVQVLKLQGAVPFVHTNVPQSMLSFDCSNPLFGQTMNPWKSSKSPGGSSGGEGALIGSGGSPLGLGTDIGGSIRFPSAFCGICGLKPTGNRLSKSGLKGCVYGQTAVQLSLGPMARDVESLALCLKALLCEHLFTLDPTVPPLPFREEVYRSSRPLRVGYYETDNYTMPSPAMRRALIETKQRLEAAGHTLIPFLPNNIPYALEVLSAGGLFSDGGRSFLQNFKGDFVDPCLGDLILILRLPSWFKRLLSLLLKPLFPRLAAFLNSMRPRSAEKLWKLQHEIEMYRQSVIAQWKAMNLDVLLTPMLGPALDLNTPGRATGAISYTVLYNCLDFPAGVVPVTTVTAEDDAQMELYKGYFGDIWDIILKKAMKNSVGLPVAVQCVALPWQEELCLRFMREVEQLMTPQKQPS
In short: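 Rat brain membrane FAAH; activity read as hydrolysis of anandamide, with the inhibitor added without preincubation (pit = 0). Values are reported as IC50.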

[2] = molecular target: T1, Fatty-acid amide hydrolase 1; assay: Inhibition of FAAH in rat brain membranes assessed as hydrolysis of [14C]-anandamide preincubated for 20 mins before [14C]-anandamide addition measured after 30 mins; assay type: cell membranes
In short: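 Rat brain membrane FAAH; the inhibitor was preincubated with the enzyme for 20 min before anandamide hydrolysis was measured. Values are reported as IC50.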

[3] = molecular target: T2, Fatty-acid amide hydrolase 1 (Homo sapiens, UniProt O00519); assay: Inhibition of human recombinant FAAH in assessed as hydrolysis of [14C]-anandamide preincubated for 20 mins before [14C]-anandamide addition measured after 30 mins
T2 sequence (O00519 whole entry): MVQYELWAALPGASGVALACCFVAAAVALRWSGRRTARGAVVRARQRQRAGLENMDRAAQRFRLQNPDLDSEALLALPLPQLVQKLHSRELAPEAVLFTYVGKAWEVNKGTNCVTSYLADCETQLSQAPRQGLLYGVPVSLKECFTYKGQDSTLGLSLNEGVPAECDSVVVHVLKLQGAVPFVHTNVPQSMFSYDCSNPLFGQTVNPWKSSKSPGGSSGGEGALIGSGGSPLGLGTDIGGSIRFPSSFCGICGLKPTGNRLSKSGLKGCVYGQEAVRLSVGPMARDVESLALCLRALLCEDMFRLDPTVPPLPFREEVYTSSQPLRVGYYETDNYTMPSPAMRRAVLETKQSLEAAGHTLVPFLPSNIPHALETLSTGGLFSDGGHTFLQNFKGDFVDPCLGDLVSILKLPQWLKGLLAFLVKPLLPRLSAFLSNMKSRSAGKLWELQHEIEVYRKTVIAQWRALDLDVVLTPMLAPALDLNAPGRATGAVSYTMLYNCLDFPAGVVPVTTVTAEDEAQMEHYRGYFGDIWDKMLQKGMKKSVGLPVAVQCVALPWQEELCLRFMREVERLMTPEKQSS
In short: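 Human recombinant FAAH; the inhibitor was preincubated for 20 min before anandamide hydrolysis was measured. Values are reported as IC50.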

[4] = molecular target: T3, Cholinesterase (Homo sapiens, UniProt P06276); assay: Inhibition of human serum BuChE using butyrylthiocholine iodide as substrate preincubated for 15 mins before substrate addition by Ellman's method
[5] = molecular target: T3, Cholinesterase; assay: Reversible inhibition of human serum BuChE using butyrylthiocholine iodide as substrate assessed as recovery of enzyme activity after 48 hrs by Ellman's method; design: scale not given: the % may be the effect or the level left
[6] = molecular target: T4, Acetylcholinesterase (Homo sapiens, UniProt P22303); assay: Inhibition of human recombinant AChE using acetylthiocholine iodide as substrate by Ellman's method; conditions: TDE = time-dependent effect
[7] = molecular target: T4, Acetylcholinesterase; assay: Inhibition of human recombinant AChE using acetylthiocholine iodide as substrate preincubated for 120 mins before substrate addition by Ellman's method
[8] = molecular target: T3, Cholinesterase; assay: Inhibition of human serum BuChE using butyrylthiocholine iodide as substrate by Ellman's method; conditions: TDE = time-dependent effect
[9] = molecular target: T4, Acetylcholinesterase; assay: Reversible inhibition of human recombinant AChE using acetylthiocholine iodide as substrate assessed as recovery of enzyme activity after 48 hrs by Ellman's method; design: scale not given: the % may be the effect or the level left

T4 sequence (P22303 whole entry): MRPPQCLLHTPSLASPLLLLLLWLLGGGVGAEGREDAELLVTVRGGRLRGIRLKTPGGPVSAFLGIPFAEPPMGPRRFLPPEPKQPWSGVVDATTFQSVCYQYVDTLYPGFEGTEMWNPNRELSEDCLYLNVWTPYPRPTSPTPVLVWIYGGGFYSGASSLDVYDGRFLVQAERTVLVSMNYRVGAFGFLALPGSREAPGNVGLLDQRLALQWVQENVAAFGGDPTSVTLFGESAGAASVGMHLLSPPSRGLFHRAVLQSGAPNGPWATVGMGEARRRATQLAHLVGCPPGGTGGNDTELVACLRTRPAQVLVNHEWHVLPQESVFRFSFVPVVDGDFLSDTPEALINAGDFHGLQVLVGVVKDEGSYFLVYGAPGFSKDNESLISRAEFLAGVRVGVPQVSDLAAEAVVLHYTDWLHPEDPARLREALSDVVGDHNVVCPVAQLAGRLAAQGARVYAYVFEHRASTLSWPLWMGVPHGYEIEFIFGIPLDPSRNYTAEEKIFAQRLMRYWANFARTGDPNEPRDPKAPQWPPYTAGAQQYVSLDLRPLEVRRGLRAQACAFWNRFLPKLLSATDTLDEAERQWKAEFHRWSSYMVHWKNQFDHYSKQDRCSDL
T3 sequence (P06276 whole entry): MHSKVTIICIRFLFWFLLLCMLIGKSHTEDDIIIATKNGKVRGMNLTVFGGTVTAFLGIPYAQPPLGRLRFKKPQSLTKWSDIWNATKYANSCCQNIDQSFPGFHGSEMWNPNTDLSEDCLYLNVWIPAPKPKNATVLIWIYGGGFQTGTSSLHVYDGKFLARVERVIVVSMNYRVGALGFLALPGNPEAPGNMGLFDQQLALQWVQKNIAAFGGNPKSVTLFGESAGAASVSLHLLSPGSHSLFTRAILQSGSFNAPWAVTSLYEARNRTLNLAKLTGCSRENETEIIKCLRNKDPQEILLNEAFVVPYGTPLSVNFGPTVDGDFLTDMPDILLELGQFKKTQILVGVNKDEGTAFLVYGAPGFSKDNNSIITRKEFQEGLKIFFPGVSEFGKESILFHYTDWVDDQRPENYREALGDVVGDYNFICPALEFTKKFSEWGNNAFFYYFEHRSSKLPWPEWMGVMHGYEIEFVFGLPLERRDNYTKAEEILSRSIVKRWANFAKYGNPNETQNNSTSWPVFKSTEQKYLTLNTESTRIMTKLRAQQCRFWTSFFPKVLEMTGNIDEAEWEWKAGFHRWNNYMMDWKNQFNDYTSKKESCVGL

## CNC(=O)Oc1cccc(CN(C)CCCCCCCOc2ccc(-c3cc4ccccc4oc3=O)cc2)c1
[1]
  IC50: 9200 nM

## CCCCCCCNC(=O)Oc1cccc(CN(C)CCCOc2ccc3c(=O)cc(-c4ccccc4)oc3c2)c1
[1]
  IC50: 6810 nM

## CCCCNC(=O)Oc1cccc(CN(C)CCCOc2ccc3ccc(=O)oc3c2)c1
[1]
  IC50: 8680 nM

## CCCCCCCNC(=O)Oc1cccc(CN(C)CCCOc2ccc3c(=O)c4ccccc4oc3c2)c1
[1]
  IC50: 3620 nM
[2]
  IC50: 110 nM

## CCCCNC(=O)Oc1cccc(CN(C)CCCOc2ccc3c(=O)cc(-c4ccccc4)oc3c2)c1
[1]
  IC50: 5540 nM
[2]
  IC50: 800 nM

## CCCCCCCNC(=O)Oc1cccc(CN(C)CCCOc2ccc3ccc(=O)oc3c2)c1
[1]
  IC50: 620 nM
[2]
  IC50: 170 nM

## CCCCNC(=O)Oc1cccc(CN(C)CCCOc2ccc3c(=O)c4cccnc4oc3c2)c1
[1]
  IC50: 4230 nM
[2]
  IC50: 1400 nM

## CCCCCCCNC(=O)Oc1cccc(CN(C)CCCOc2ccc3c(=O)c4cccnc4oc3c2)c1
[1]
  IC50: 2210 nM
[2]
  IC50: 400 nM

## CN(CCCOc1ccc2ccc(=O)oc2c1)Cc1cccc(OC(=O)NCCCCCc2ccccc2)c1
[3]
  IC50: 2260 nM
[4]
  IC50: 1.57 nM
[5]
  Activity: 83%
[1]
  IC50: 280 nM
[6]
  inhibition: tde
[7]
  IC50: 74.9 nM
[8]
  inhibition: tde
[2]
  IC50: 50 nM
[9]
  Activity: 30%

## CCCNC(=O)Oc1cccc(CN(C)CCCOc2ccc3c(=O)c4ccccc4oc3c2)c1
[1]
  IC50: 9280 nM
[2]
  IC50: 100 nM

## CN(CCCOc1ccc2ccc(=O)oc2c1)Cc1cccc(OC(=O)NCCCCCCCN2CCOCC2)c1
[3]
  IC50: 14800 nM
[4]
  IC50: 11.2 nM
[1]
  IC50: 5590 nM
[6]
  inhibition: tde
[7]
  IC50: 119 nM
[8]
  inhibition: tde
[2]
  IC50: 1820 nM

## CCCCCCNC(=O)Oc1cccc(CN(C)CCCOc2ccc3c(=O)c4ccccc4oc3c2)c1
[1]
  IC50: 4290 nM
[2]
  IC50: 290 nM

## CN(CCCOc1ccc2c(=O)c3cccnc3oc2c1)Cc1cccc(OC(=O)NCCCCCc2ccccc2)c1
[3]
  IC50: 520 nM
[4]
  IC50: 1.71 nM
[1]
  IC50: 370 nM
[6]
  inhibition: tde
[7]
  IC50: 89.5 nM
[8]
  inhibition: tde
[2]
  IC50: 40 nM

## CN(CCCOc1ccc2c(=O)c3cccnc3oc2c1)Cc1cccc(OC(=O)NCCCCCCCN2CCOCC2)c1
[3]
  IC50: 39000 nM
[4]
  IC50: 27.6 nM
[1]
  IC50: 4310 nM
[6]
  inhibition: tde
[7]
  IC50: 139 nM
[8]
  inhibition: tde
[2]
  IC50: 2710 nM

Reference: ChEMBL document CHEMBL2046402, “The First Dual ChE/FAAH Inhibitors: New Perspectives for Alzheimer's Disease?” (ACS Med Chem Lett, 2012)
